Results reported in ChEMBL document CHEMBL3526107, “In vivo-formed versus preformed metabolite kinetics of trans-resveratrol-3-sulfate and trans-resveratrol-3-glucuronide” (Drug Metab Dispos, 2012).
Each block holds one molecule with its values, some of them ahead of it.

Key:
Type in all cases: ADME, organism-based
[1] = Volume of distribution at steady state in C57BL/6 mouse at 5 mg/kg administered intraarterially by LC-MS/MS analysis; design: dose 5 mg/kg, route intra-arterial; details: in vivo, read-out: Vdss
Summary of the method: (§1)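 Carotid-cannulated male C57BL/6 mice, food withheld for the first 10 h, dosed at 5 mg/kg intraarterially in saline; n = 4. Serial plasma samples taken 2.5–600 min are analysed by LC-MS/MS in negative ESI mode after methanol precipitation with acetaminophen as IS. Noncompartmental analysis uses linear trapezoidal AUC, with Cl = Dose/AUC0-inf, Vss = Cl×MRT, and t1/2 = 0.693/k.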

[2] = Cmax in C57BL/6 mouse at 5 mg/kg administered intraarterially by LC-MS/MS analysis; design: dose 5 mg/kg, route intra-arterial; details: in vivo; summary of the method: as §1
[3] = Clearance in C57BL/6 mouse at 5 mg/kg administered intraarterially by LC-MS/MS analysis; design: dose 5 mg/kg, route intra-arterial; details: in vivo; summary of the method: as §1
[4] = AUC (0 to infinity) in C57BL/6 mouse at 5 mg/kg administered intraarterially by LC-MS/MS analysis; design: time infinity, dose 5 mg/kg, route intra-arterial; details: plasma; summary of the method: as §1
[5] = Terminal half life in C57BL/6 mouse at 5 mg/kg administered intraarterially by LC-MS/MS analysis; design: dose 5 mg/kg, route intra-arterial; details: in vivo, read-out: beta t1/2; summary of the method: as §1
[6] = AUC (0 to t) in C57BL/6 mouse at 5 mg/kg administered intraarterially by LC-MS/MS analysis; design: dose 5 mg/kg, route intra-arterial; details: plasma; summary of the method: as §1
[7] = Tmax in C57BL/6 mouse at 5 mg/kg administered intraarterially by LC-MS/MS analysis; design: dose 5 mg/kg, route intra-arterial; details: in vivo; summary of the method: as §1
[8] = AUC (0 to t) in C57BL/6 mouse at 3.5 mg/kg administered intraarterially by LC-MS/MS analysis; design: dose 3.5 mg/kg, route intra-arterial; details: plasma
Summary of the method: (§2)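 Single 3.5 mg/kg intraarterial bolus in saline via carotid cannula to fasted male C57BL/6 mice; n = 4. Blood (20 µl) is drawn serially over 2.5–600 min and at 24 h. Plasma with ascorbic acid is precipitated with methanol containing acetaminophen IS, then quantified by negative-mode LC-MS/MS. Noncompartmental parameters: trapezoidal AUC, Cl = Dose/AUC0-inf, Vss = Cl×MRT0-inf, t1/2 = 0.693/terminal slope.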

[9] = Volume of distribution at steady state in C57BL/6 mouse at 3.5 mg/kg administered intraarterially by LC-MS/MS analysis; design: dose 3.5 mg/kg, route intra-arterial; details: in vivo, read-out: Vdss; summary of the method: as §2
[10] = Tmax in C57BL/6 mouse at 3.5 mg/kg administered intraarterially by LC-MS/MS analysis; design: dose 3.5 mg/kg, route intra-arterial; details: in vivo; summary of the method: as §2
[11] = Terminal half life in C57BL/6 mouse at 3.5 mg/kg administered intraarterially by LC-MS/MS analysis; design: dose 3.5 mg/kg, route intra-arterial; details: in vivo, read-out: beta t1/2; summary of the method: as §2
[12] = Clearance in C57BL/6 mouse at 3.5 mg/kg administered intraarterially by LC-MS/MS analysis; design: dose 3.5 mg/kg, route intra-arterial; details: in vivo; summary of the method: as §2
[13] = Cmax in C57BL/6 mouse at 3.5 mg/kg administered intraarterially by LC-MS/MS analysis; design: dose 3.5 mg/kg, route intra-arterial; details: in vivo; summary of the method: as §2
[14] = AUC (0 to infinity) in C57BL/6 mouse at 3.5 mg/kg administered intraarterially by LC-MS/MS analysis; design: time infinity, dose 3.5 mg/kg, route intra-arterial; details: plasma; summary of the method: as §2
[15] = Volume of distribution at steady state in C57BL/6 mouse at 15 mg/kg administered intraarterially by LC-MS/MS analysis; design: dose 15 mg/kg, route intra-arterial; details: in vivo, read-out: Vdss
Summary of the method: (§3)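 Male C57BL/6 mice (20–25 g), fasted for the first 10 h of sampling. Single 15 mg/kg bolus in 20% 2-hydroxypropyl-β-cyclodextrin in saline via carotid artery cannula. Serial 20 µl blood draws from 2.5 to 600 min, plus 24 h; n = 5. Plasma is methanol-precipitated (acetaminophen IS) and run on negative-ESI LC-MS/MS. Noncompartmental analysis: linear trapezoidal AUC, Cl = Dose/AUC0-inf, Vss = Cl×MRT, t1/2 = 0.693/k.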

[16] = Clearance in C57BL/6 mouse at 15 mg/kg administered intraarterially by LC-MS/MS analysis; design: dose 15 mg/kg, route intra-arterial; details: in vivo; summary of the method: as §3
[17] = Cmax in C57BL/6 mouse at 15 mg/kg administered intraarterially by LC-MS/MS analysis; design: dose 15 mg/kg, route intra-arterial; details: in vivo; summary of the method: as §3
[18] = AUC (0 to infinity) in C57BL/6 mouse at 15 mg/kg administered intraarterially by LC-MS/MS analysis; design: time infinity, dose 15 mg/kg, route intra-arterial; details: plasma; summary of the method: as §3
[19] = AUC (0 to t) in C57BL/6 mouse at 15 mg/kg administered intraarterially by LC-MS/MS analysis; design: dose 15 mg/kg, route intra-arterial; details: plasma; summary of the method: as §3
[20] = Terminal half life in C57BL/6 mouse at 15 mg/kg administered intraarterially by LC-MS/MS analysis; design: dose 15 mg/kg, route intra-arterial; details: in vivo, read-out: beta t1/2; summary of the method: as §3
[21] = Tmax in C57BL/6 mouse at 15 mg/kg administered intraarterially by LC-MS/MS analysis; design: dose 15 mg/kg, route intra-arterial; details: in vivo; summary of the method: as §3

Vd [1]: 6.37 L/kg
Cmax [2]: 14.8 µM
clearance [3]: 76.3 mL/min/kg
AUC(0-inf) [4]: 4.26 µM·h
half-life [5]: 2.13 h
AUC(0-t) [6]: 4.05 µM·h
Tmax [7]: 2.5 min
SMILES: O=S(=O)(O)Oc1cc(O)cc(/C=C/c2ccc(O)cc2)c1

AUC(0-t) [8]: 10.8 µM·h
Vd [9]: 4.55 L/kg
Tmax [10]: 2.5 min
half-life [11]: 4.54 h
clearance [12]: 13.8 mL/min/kg
Cmax [13]: 27.8 µM
AUC(0-inf) [14]: 11.8 µM·h
SMILES: O=C(O)[C@H]1O[C@@H](Oc2cc(O)cc(/C=C/c3ccc(O)cc3)c2)[C@H](O)[C@@H](O)[C@@H]1O

Vd [15]: 37.6 L/kg
clearance [16]: 119 mL/min/kg
Cmax [17]: 15.3 µM
AUC(0-inf) [18]: 9.85 µM·h
AUC(0-t) [19]: 8.5 µM·h
half-life [20]: 3.18 h
Tmax [21]: 2.5 min
SMILES: Oc1ccc(/C=C/c2cc(O)cc(O)c2)cc1 [RESVERATROL]
